The target of data set [1] is T1, C-X-C chemokine receptor type 4 (Homo sapiens, UniProt P61073). Put plainly: Inhibition of anti-CXCR4 mAb-12G5 binding to CXCR4 in human H9 cells at 0.1 to 10 uM incubated for 20 mins prior to mAbs-12G5 addition measured after 1 hr by flow cytometric analysis. The data set is classed as cell-based. An outline of the steps: (§1)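 H9 cells or primary PHA-induced T-cell blasts pre-incubated 20 min at 4°C with a range of compound concentrations in PBS/1% BSA/0.01% sodium azide. mAb 12G5 (anti-CXCR4) or Sim.2 (anti-CD4) then added to 1 μg/ml for 1 h at 4°C. Detection with Alexa Fluor 488 goat anti-mouse IgG at 2 μg/ml for 1 h, then 2% paraformaldehyde fixation. Flow cytometry on 10,000 events; % inhibition from median fluorescence intensity against no-drug and no-Ab controls.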
T1 sequence (P61073 whole entry): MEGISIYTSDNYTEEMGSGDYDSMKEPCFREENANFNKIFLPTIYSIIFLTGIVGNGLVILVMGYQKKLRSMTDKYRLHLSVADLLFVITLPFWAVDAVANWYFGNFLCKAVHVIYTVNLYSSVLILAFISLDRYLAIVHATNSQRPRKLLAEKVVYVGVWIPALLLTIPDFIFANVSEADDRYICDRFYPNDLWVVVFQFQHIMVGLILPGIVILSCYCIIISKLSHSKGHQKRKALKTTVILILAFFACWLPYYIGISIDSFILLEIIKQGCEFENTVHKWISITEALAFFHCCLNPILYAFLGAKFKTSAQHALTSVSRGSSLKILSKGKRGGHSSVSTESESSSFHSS
Background: Flow cytometry measures light scatter and fluorescence of single cells or particles in a stream.

In data set [2] the target is T1, C-X-C chemokine receptor type 4. Put plainly: Inhibition of anti-CXCR4 mAb-12G5 binding to CXCR4 in human H9 cells at 3 uM incubated for 20 mins prior to mAbs-12G5 addition measured after 1 hr by flow cytometric analysis. The data set is classed as cell-based. An outline of the steps: (§2)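 H9 cells pre-incubated at 4°C with […] compound in PBS/BSA/azide, then stained with anti-CXCR4 mAb 12G5, 44708, 44716 or 44717 at 1 μg/ml for 1 h. Detection with Alexa 488 anti-mouse IgG, then 2% paraformaldehyde fixation. Flow cytometry on 10,000 events; % inhibition from median fluorescence intensity.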

The target is the same in data set [3]. Put plainly: Inhibition of anti-CXCR4 mAb-12G5 binding to CXCR4 in PHA-induced human T cells at 0.1 to 10 uM incubated for 20 mins prior to mAbs-12G5 addition measured after 1 hr by flow cytometric analysis. It counts as cell-based. Conditions: T-cell. An outline of the steps:
as §1

Data set [4] shares this target. Put plainly: Inhibition of anti-CXCR4 mAb-44717 binding to CXCR4 in human H9 cells at 3 uM incubated for 20 mins prior to mAb-44717 addition measured after 1 hr by flow cytometric analysis. The data set is classed as cell-based. An outline of the steps: as §2
The target is the same in data set [5]. Put plainly: Inhibition of anti-CXCR4 mAb-44708 binding to CXCR4 in human H9 cells at 3 uM incubated for 20 mins prior to mAb-44708 addition measured after 1 hr by flow cytometric analysis. It counts as cell-based. An outline of the steps:
as §2

Data set [6] shares this target. Put plainly: Inhibition of anti-CXCR4 mAb-44716 binding to CXCR4 in human H9 cells at 3 uM incubated for 20 mins prior to mAbs-44716 addition measured after 1 hr by flow cytometric analysis. It counts as cell-based. An outline of the steps:
as §2

The target is the same in data set [7]. Put plainly: Inhibition of T-140 binding to CXCR4 (unknown origin) expressed in dog Cf2Th cells incubated for 30 mins prior to T-140 addition measured after 30 mins by fluorescence assay. The data set is classed as cell-based.
The next data set has as its system MDA-MB-231. Put plainly: Cytotoxicity against human MDA-MB-231 cells expressing CXCR4 after 48 to 72 hrs by MTS assay. It counts as cell-based. An outline of the steps:
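MDA-MB-231 breast cancer cells (CXCR4-expressing) exposed to compound for 48 to 72 h; viability by MTS dye reduction (CellTiter 96 Aqueous non-radioactive proliferation assay), run per manufacturer's protocol.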
A general note: Tetrazolium dyes change colour on reduction, which living cells bring about.

Data set [8] deals with Human immunodeficiency virus 1. Put plainly: Antiviral activity against X4 tropic HIV1 isolate 92-HT-599 infected in human TZM-bl cells assessed as neutralization of viral infectivity at 50 to 100 nM incubated 1 hr prior to viral infection measured after 72 hrs by luciferase reporter gene assay. It counts as functional, organism-based. (In general: A reporter such as luciferase makes a cellular process visible.)

Data set [9] has as its target T1, C-X-C chemokine receptor type 4. Put plainly: Inhibition of anti-CXCR4 mAb-44716 binding to CXCR4 in human H9 cells at 1 uM incubated for 20 mins prior to mAbs-44716 addition measured after 1 hr by flow cytometric analysis. It counts as cell-based. An outline of the steps: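 H9 cells held 20 min at 4°C with […] compound in PBS/BSA/azide. Anti-CXCR4 mAb 44716 or an isotype control (anti-ricin RAC18) then added to 1 μg/ml for 1 h at 4°C. Washed, stained with Alexa 488 anti-mouse IgG for 1 h at 4°C, then fixed in 2% paraformaldehyde. Flow cytometry on 10,000 events; % inhibition from median fluorescence intensity.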

In data set [10] the target is T-cell surface glycoprotein CD4 (Homo sapiens) (UniProt P01730). Put plainly: Inhibition of anti-CD4 mAb sim-2 binding to CD4 in human H9 cells at 0.1 to 10 uM incubated for 20 mins prior to mAb sim-2 addition measured after 1 hr by flow cytometric analysis. It counts as cell-based. An outline of the steps: as §1
The target is the same in data set [11]. Put plainly: Inhibition of anti-CD4 mAb sim-2 binding to CD4 in PHA-induced human T cells at 0.1 to 10 uM incubated for 20 mins prior to mAb sim-2 addition measured after 1 hr by flow cytometric analysis. The data set is classed as cell-based. An outline of the steps:
as §1

For data set [12], the system named is Human immunodeficiency virus 1. Put plainly: Antiviral activity against X4 tropic HIV1 BZ-167 infected in human TZM-bl cells assessed as neutralization of viral infectivity at 50 to 100 nM incubated 1 hr prior to viral infection measured after 72 hrs by luciferase reporter gene assay. The data set is classed as functional, organism-based.
The test system of data set [13] is Human immunodeficiency virus 1. Put plainly: Antiviral activity against X4 tropic HIV1 NL4-3 infected in human TZM-bl cells assessed as neutralization of viral infectivity at 50 to 100 nM incubated 1 hr prior to viral infection measured after 72 hrs by luciferase reporter gene assay. It counts as functional, organism-based.
The test system of data set [14] is Human immunodeficiency virus 1. Put plainly: Antiviral activity against X4 tropic HIV1 isolate 92-UG-029 infected in human TZM-bl cells assessed as neutralization of viral infectivity at 50 to 100 nM incubated 1 hr prior to viral infection measured after 72 hrs by luciferase reporter gene assay. It counts as functional, organism-based.
Data set [15] can be described thus: Cytotoxicity against human TZM-bl cells up to 4 uM after 72 hrs by MTS assay. It counts as cell-based. An outline of the steps:
(§3)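 Cultures of TZM-bl, H9, or PHA blasts exposed to compound at concentrations up to 4 μM; MTS dye reduction measured at 72 h.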

The test system of data set [16] is Human immunodeficiency virus 1. Put plainly: Antiviral activity against R5 tropic HIV1 infected in human TZM-bl cells. The data set is classed as functional, organism-based.
In a further data set the test system is H9. Put plainly: Cytotoxicity against human H9 cells up to 4 uM after 72 hrs by MTS assay. It counts as cell-based. As to conditions: h9, 72 h. An outline of the steps:
as §3

Data set [17] in a line: Cytotoxicity against PHA-induced human T cells up to 4 uM after 72 hrs by MTS assay. It counts as cell-based. As to conditions: t-cell. An outline of the steps:
as §3

A word on the IC50: it is the midpoint of a concentration-inhibition curve. Read a high IC50 as lower potency. As a reminder, the CC50 is the concentration that lowers cell viability or growth by half. Read a low CC50 as greater toxicity to the cells.

The source made the active and inactive calls. No cut-off for these calls is given here.

As for `NCCCNCCCCNCCCN`, the inhibition entry in data set [1], in data set [2], in data set [3], in [4], in [5] and in data set [6] was “inactive” in each case.

Regarding `NC(=NCCCNCCCCN(CCCN=C(N)Nc1ccc2ccccc2c1)C(N)=Nc1ccc2ccccc2c1)Nc1ccc2ccccc2c1`, the IC50 in data set [7] is 0.093 µM. The molecule also gave a 50% cytotoxic concentration (CC50) in the data set on MDA-MB-231 of 15 µM.

Turning to `N=C(NCCCNCCCCN(CCCNC(=N)Nc1cccc2ccccc12)C(=N)Nc1cccc2ccccc12)Nc1cccc2ccccc12`, the outcome in data set [8], in data set [12], in [13] and in data set [14] was Active. The inhibition result in data set [9], in data set [1], in data set [2], in data set [3], in data set [4] and in data set [5] was “Active” throughout. The inhibition result in data set [6] is “Active”. Besides, the inhibition entry in [10] and in [11] was “inactive” each time. Moreover, the IC50 in data set [7] was 0.04 µM. The Activity result (in [15]; in the data set on H9; in [17]) was “Non-toxic” throughout. Further, in data set [16], the outcome was inactive. The molecule also yielded a CC50 with MDA-MB-231 of 18 µM.

`N=C(Nc1ccccc1)N(CCCCN=C(N)Nc1ccccc1)CCCN=C(N)Nc1ccccc1` yielded an IC50 in data set [7] of 0.28 µM. In the data set on MDA-MB-231, this molecule had a CC50 of 510 µM.

On to `N=C(NCCCCNCCCNC(=N)Nc1cccc2ccccc12)Nc1cccc2ccccc12`, for which, in data set [7], the IC50 came to 0.22 µM. For the same molecule, the CC50 in the data set on MDA-MB-231 turned out to be 120 µM.

`NC(=NCCCCNCCCN=C(N)Nc1ccc2ccccc2c1)Nc1ccc2ccccc2c1` registered an IC50 in data set [7] of 0.062 µM. Besides, the CC50 with MDA-MB-231 worked out at 76 µM.

As to `N=C(NCCCNCCCCN(CCCNC(=N)Nc1ccc2ccccc2c1)C(=N)Nc1ccc2ccccc2c1)Nc1ccc2ccccc2c1`, in data set [9], the inhibition entry was “Active”. The outcome in data set [16] was inactive.

Take `N=C(NCCCNCCCCNCCCNC(=N)Nc1cccc2ccccc12)Nc1cccc2ccccc12`: in [9], the inhibition result is “Active”. For the same molecule, in data set [7], the IC50 worked out at 0.18 µM. This molecule had a CC50 in the data set on MDA-MB-231 of 300 µM.

Regarding `N=C(NCCCCN(CCCNC(=N)Nc1ccc2ccccc2c1)C(=N)Nc1ccc2ccccc2c1)Nc1ccc2ccccc2c1`, the IC50 in [7] is 0.19 µM.

`NC(=NCCCCN(CCCN=C(N)Nc1cccc2ccccc12)C(N)=Nc1cccc2ccccc12)Nc1cccc2ccccc12` returned an IC50 in [7] of 0.11 µM.

In data set [7], `N=C(NCCCN(CCCCN(CCCNC(=N)Nc1cccc2ccccc12)C(=N)Nc1cccc2ccccc12)C(=N)Nc1cccc2ccccc12)Nc1cccc2ccccc12` registered an IC50 of 0.38 µM. In addition, the CC50 in the data set with MDA-MB-231 is 7.3 µM.

Take `N=C(Nc1ccccc1)N(CCCCN(CCCN=C(N)Nc1ccccc1)C(N)=Nc1ccccc1)CCCNC(N)=Nc1ccccc1`: in data set [7], the IC50 was found to be 0.51 µM. For the same molecule, in the data set on MDA-MB-231, the CC50 was greater than 100 µM.

In the case of `N=C(NCCCN(CCCCN(CCCNC(=N)Nc1ccc2ccccc2c1)C(=N)Nc1ccc2ccccc2c1)C(=N)Nc1ccc2ccccc2c1)Nc1ccc2ccccc2c1`, the IC50 in data set [7] amounted to 0.3 µM. Moreover, it took 20 µM to reach half-maximal cytotoxicity with MDA-MB-231 (CC50).

As for `N=C(NCCCCNCCCNC(=N)Nc1ccccc1)Nc1ccccc1`, the IC50 in data set [7] is 0.26 µM. The same molecule came in with a CC50 in the data set with MDA-MB-231 greater than 1000 µM.

`N=C(NCCCCNCCCNC(=N)Nc1ccc2ccccc2c1)Nc1ccc2ccccc2c1`: in [16], the outcome was inactive.

For `N=C(NCCCNCCCCNCCCNC(=N)Nc1ccc2ccccc2c1)Nc1ccc2ccccc2c1`, the inhibition entry in data set [9] was “Active”. This molecule came in with an IC50 in [7] of 0.11 µM. For the same molecule, the outcome in [16] was inactive. In the data set on MDA-MB-231, this molecule displayed a half-maximal cytotoxic concentration (CC50) of 17 µM.

The values are drawn from ChEMBL document CHEMBL2346661, “Improved guanide compounds which bind the CXCR4 co-receptor and inhibit HIV-1 infection” (Bioorg Med Chem Lett, 2013).
